Calls of active or inactive are those of the source. The rule behind the calls is not given here.
Assays:
[1] = Induction of apoptosis in human HBL1 cells assessed as viable cells at 5 uM measured after 24 hrs by Annexin V-FITC/ Propidium iodide staining based flow cytometry (reference value: 88.1%); assay type: functional; conditions: read-out: Activity
[2] = target: T1, Mucosa-associated lymphoid tissue lymphoma translocation protein 1 (Homo sapiens) (UniProt Q9UDY8); experiment: Inhibition of MALT1 in human HBL1 cells assessed as decrease in RelB substrate cleavage at 8 uM preincubated for 30 mins followed by proteosome inhibitor MG-132 addition and measured after 2 hrs by Western blot analysis; assay type: cell-based; conditions: time 2.5 hrs
T1 sequence (whole entry): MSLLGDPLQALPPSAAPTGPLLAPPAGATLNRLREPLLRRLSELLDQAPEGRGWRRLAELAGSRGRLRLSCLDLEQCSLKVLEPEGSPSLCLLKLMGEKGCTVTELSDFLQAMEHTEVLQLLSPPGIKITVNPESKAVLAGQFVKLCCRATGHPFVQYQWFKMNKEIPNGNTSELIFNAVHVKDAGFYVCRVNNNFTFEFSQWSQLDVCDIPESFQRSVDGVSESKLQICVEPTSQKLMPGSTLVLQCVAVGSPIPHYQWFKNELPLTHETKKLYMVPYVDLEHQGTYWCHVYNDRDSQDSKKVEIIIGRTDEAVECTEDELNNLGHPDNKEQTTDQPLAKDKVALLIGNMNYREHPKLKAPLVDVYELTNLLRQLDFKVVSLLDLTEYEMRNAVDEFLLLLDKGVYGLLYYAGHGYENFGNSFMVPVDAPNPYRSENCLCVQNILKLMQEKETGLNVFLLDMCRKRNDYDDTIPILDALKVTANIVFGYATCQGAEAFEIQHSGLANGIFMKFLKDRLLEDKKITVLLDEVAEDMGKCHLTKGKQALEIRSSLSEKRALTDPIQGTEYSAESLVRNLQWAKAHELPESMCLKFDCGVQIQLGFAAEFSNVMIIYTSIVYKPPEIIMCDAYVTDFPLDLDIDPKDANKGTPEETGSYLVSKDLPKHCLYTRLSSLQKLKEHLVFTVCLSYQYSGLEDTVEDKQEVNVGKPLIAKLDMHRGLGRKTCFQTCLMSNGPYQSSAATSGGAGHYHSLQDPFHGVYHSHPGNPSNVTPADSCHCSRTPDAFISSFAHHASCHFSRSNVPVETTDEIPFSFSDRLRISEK
In short: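 Cells were grown in RPMI with 10% FBS, 2 mM glutamine and 10 mM HEPES at 37 °C, 5% CO₂. Pretreated 30 min with compound (4 and 8 μM), then 10 μM MG-132 for 2 h. 20−75 μg total protein run on SDS-PAGE, blotted to PVDF, probed for RelB, detected by HRP chemiluminescence. β-actin was the loading control.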

OCI-Ly1 [3] = experiment: Induction of apoptosis in human OCI-Ly1 cells assessed as viable cells at 10 uM measured after 24 hrs by Annexin V-FITC/ Propidium iodide staining based flow cytometry (reference value: 97.8%); assay type: functional; conditions: read-out: Activity
[4] = Induction of apoptosis in human HBL1 cells assessed as late apoptosis at 10 uM measured after 24 hrs by Annexin V-FITC/ Propidium iodide staining based flow cytometry (reference value: 4.77%); assay type: functional
OCI-Ly1 [5] = experiment: Induction of apoptosis in human OCI-Ly1 cells assessed as early apoptotic cells at 10 uM measured after 24 hrs by Annexin V-FITC/ Propidium iodide staining based flow cytometry (reference value: 1.29%); assay type: functional
[6] = Induction of apoptosis in human HBL1 cells assessed as late apoptotic cells at 5 uM measured after 24 hrs by Annexin V-FITC/ Propidium iodide staining based flow cytometry (reference value: 4.77%); assay type: functional
[7] = Induction of apoptosis in human HBL1 cells assessed as viable cells at 2 uM measured after 24 hrs by Annexin V-FITC/ Propidium iodide staining based flow cytometry (reference value: 88.1%); assay type: functional; conditions: read-out: Activity
[8] = target: Nuclear factor NF-kappa-B complex (Homo sapiens) (UniProt Q00653+P19838+Q04206); experiment: Inhibition of NF-kappab signaling in human TMD8 cells assessed as reduction in phosphorylation of IkappaB-alpha at 8 uM preincubated for 30 mins followed by MG-132 addition and measured after 2 hrs by Western blot analysis; assay type: cell-based; conditions: time 2.5 hrs
In short: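 HBL1, TMD8 and OCI-LY1 cells pretreated 30 min with inhibitor (4 and 8 μM), then given 10 μM proteasome inhibitor MG-132 for 2 h. Lysates (20−75 μg protein) run on SDS-PAGE, blotted to PVDF and probed for RelB, IκBα and phospho-IκBα, with β-actin as loading control; HRP secondary, chemiluminescence detection.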

OCI-Ly1 [9] = experiment: Induction of apoptosis in human OCI-Ly1 cells assessed as dead cells at 2 uM measured after 24 hrs by Annexin V-FITC/ Propidium iodide staining based flow cytometry (reference value: 0.365%); assay type: functional

Sequence of Nuclear factor NF-kappa-B complex (Homo sapiens) (P19838 whole entry, looked up): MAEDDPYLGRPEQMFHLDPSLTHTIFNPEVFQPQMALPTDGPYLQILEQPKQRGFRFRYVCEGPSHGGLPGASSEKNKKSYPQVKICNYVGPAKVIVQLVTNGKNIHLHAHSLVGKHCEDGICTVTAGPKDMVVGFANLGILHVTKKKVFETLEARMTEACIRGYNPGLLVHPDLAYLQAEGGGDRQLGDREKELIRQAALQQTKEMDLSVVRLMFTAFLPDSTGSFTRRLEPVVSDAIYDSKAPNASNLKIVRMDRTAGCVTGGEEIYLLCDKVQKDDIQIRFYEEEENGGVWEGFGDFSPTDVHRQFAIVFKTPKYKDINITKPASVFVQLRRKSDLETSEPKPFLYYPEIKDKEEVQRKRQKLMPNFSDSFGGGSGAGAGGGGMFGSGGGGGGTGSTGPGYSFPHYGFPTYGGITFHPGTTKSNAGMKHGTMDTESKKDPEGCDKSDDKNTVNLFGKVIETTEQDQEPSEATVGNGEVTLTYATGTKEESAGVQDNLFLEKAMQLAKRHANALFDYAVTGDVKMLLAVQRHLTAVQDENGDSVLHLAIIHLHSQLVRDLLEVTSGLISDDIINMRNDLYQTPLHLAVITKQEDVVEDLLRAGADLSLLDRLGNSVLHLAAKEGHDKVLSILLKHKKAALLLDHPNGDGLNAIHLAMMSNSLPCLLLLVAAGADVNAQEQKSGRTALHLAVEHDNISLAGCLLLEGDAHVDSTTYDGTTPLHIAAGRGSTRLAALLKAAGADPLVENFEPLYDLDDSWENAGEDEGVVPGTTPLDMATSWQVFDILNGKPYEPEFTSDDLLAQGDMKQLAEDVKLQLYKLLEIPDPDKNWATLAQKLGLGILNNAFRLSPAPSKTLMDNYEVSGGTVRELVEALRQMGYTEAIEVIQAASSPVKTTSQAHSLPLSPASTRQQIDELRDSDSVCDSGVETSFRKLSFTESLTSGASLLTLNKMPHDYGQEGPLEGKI
Sequence of Nuclear factor NF-kappa-B complex (Homo sapiens) (Q00653 whole entry, looked up): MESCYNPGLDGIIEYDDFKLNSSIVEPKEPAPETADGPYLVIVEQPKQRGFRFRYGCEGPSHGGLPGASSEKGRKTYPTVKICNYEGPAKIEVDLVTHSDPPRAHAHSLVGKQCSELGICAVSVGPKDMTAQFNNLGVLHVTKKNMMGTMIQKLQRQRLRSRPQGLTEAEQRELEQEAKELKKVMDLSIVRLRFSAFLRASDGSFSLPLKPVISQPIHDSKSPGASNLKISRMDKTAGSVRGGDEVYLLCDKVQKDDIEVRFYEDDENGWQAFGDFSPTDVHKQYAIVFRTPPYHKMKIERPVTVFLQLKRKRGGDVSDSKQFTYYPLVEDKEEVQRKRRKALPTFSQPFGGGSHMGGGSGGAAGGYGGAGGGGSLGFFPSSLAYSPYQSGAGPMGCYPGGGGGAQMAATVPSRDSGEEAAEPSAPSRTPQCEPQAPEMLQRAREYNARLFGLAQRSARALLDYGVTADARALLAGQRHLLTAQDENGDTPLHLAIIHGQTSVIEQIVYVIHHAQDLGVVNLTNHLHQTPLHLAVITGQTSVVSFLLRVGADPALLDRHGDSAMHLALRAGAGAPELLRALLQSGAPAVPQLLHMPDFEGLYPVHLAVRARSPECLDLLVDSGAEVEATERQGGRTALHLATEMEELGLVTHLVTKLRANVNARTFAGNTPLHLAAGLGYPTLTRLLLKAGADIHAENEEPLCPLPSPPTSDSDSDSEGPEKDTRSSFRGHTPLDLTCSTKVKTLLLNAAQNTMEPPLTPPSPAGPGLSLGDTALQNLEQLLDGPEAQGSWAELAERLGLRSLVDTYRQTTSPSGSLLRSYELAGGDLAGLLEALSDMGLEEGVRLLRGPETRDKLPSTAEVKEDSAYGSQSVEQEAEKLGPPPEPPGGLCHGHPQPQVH
Sequence of Nuclear factor NF-kappa-B complex (Homo sapiens) (Q04206 whole entry, looked up): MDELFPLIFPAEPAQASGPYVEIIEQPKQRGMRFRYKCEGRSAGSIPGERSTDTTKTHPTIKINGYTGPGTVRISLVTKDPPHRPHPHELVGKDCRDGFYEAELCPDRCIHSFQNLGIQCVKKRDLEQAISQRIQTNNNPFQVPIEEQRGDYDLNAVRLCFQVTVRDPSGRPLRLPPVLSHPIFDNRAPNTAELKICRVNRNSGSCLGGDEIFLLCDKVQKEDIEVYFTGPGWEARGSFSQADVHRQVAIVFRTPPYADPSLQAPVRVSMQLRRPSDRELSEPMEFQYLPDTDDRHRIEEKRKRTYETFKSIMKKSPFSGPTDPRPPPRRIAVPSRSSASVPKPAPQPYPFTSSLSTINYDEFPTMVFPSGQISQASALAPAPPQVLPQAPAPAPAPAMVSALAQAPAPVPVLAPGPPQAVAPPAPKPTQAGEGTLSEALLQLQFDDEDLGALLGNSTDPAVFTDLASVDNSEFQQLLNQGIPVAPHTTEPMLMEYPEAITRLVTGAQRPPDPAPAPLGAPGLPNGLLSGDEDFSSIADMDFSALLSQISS

## COc1ccc(OC)c(NC(=O)c2sc(=S)n(-c3ccc(C(F)(F)F)cc3)c2NC(=O)CCl)c1
[1]
  viability at 5 µM: 38.8%
[2]
  inhibition: Active
OCI-Ly1 [3]
  viability at 10 µM: 95.5%
[4]
  Activity: 35%
OCI-Ly1 [5]
  Activity: 2.65%
[6]
  Activity: 17.3%
[7]
  viability at 2 µM: 85.8%
[8]
  inhibition: Active
OCI-Ly1 [9]
  Activity: 0.011%
